Publication PMC7770080 (Biochemical pharmacology, 2020)
Like-named read-outs stand apart in the source and are kept apart here. Values belong to the compound of their own block, whether it stands above or below them.

Experiments:
[1] = test system: C. difficile strain 630 spores; test: Prevention of murine CDI after C. difficile spore challenge; format: in vivo, mice; settings: 50 mg/kg oral gavage, three doses; for Time to clinical endpoint: clinical endpoint > 6 on CDI severity scale; for CDI signs in spore-challenged mice: 10^8 CFU spores
C. difficile spores [2] = test: In vitro C. difficile spore germination assay; format: cell-based, Clostridioides difficile
CYP3A4 = CYP3A4 (Homo sapiens, UniProt P08684); test: Vivid CYP3A4 Green screening assay with P450 BACULOSOMES
CYP3A4, sequence (P08684 whole entry): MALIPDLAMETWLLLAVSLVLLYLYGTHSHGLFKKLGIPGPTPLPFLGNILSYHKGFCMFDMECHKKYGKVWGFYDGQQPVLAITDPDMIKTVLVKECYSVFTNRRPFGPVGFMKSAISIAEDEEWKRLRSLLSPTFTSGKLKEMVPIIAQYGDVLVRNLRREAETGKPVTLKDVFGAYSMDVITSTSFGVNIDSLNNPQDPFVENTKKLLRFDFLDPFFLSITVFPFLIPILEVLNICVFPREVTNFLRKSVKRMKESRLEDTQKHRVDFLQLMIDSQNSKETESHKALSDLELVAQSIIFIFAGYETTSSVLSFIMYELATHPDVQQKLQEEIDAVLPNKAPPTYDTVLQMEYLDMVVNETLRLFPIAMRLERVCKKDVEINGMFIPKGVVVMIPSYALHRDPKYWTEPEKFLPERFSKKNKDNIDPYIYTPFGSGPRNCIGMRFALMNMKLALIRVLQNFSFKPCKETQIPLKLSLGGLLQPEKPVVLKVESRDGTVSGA

[3] = Interaction with cholestyramine resin in vitro and recovery from the resin; format: physicochemical; settings: for Binding to cholestyramine resin in vitro: 20 mg/ml cholestyramine, overnight, 37°C
[4] = CamSA and mSA in liver, blood, kidney and chyme after oral CamSA; format: in vivo, mice; settings: for Highest concentration found in the liver: 50 mg/kg oral CamSA, calculated; for Amount recovered from chyme as fraction of total dosed CamSA: all five time points together; for Total administered CamSA recovered from feces, organs and chyme: semi-quantitative
[5] = Fecal excretion of CamSA and mSA after oral CamSA in cpx and non-cpx mice; format: in vivo
C. difficile [6] = settings: cited from earlier work
C. difficile [7] = settings: cited from earlier work; remark: listed apart in the source
[8] = test system: murine GI microbiota (feces); test: Metabolism of CamSA by fecal microbiota; format: in vitro ADME, mice
[9] = Effect of cholestyramine feed on CamSA in liver of cpx mice; format: in vivo; settings: 22 hours post-CamSA
Summary of the method: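 Cefoperazone-treated mice, individually housed, were fed chow with 4% w/w (n=3) or 0% w/w (n=4) cholestyramine from 24 h before test compound dosing until the end. At 22 h post-dose, livers with attached gallbladders were harvested, stored at −20 °C, then homogenised. Acetonitrile was added to precipitate protein, and samples were centrifuged and filtered (0.2 μm). Analysis was by RP-HPLC-MS on a PSDVB column with isocratic 40% ACN, 5 mM ammonium acetate, 0.1% formic acid.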

[10] = 24 hours, both conditions; cited from earlier work
Caco-2 monolayers = settings: cited from earlier work
Bifidobacterium longum = settings: 24 hours, pure culture; cited from earlier work
Lactobacillus gasseri = settings: 24 hours, pure culture; cited from earlier work
C. difficile spores [11] = settings: in vitro and in vivo; cited from earlier work

SMILES: C[C@H](CCC(=O)Nc1cccc(S(=O)(=O)O)c1)[C@H]1CC[C@H]2[C@@H]3[C@H](O)C[C@@H]4C[C@H](O)CC[C@]4(C)[C@H]3CC[C@]12C [12-deoxy-CamSA]
CDI severity score [1]: > 6 | Time to clinical endpoint [1]: 48 hours post-challenge

SMILES: C[C@H](CCC(=O)[O-])[C@H]1CC[C@H]2[C@@H]3[C@H](O)C[C@@H]4C[C@H](O)CC[C@]4(C)[C@H]3C[C@H](O)[C@]12C.[Na+] [cholate, Sodium cholate, reference compound]
Effect on C. difficile spore germination in vitro (C. difficile spores [2]): could stimulate spore germination | Time to clinical endpoint [1]: ≤ 48 hours post-challenge

IC50 (CYP3A4): 17.5 ± 1.1 mM | Binding to cholestyramine resin in vitro [3]: bound completely | Reversibility of binding to cholestyramine ([3]; stripping under strong acidic conditions): irreversible | Highest concentration found in the liver [4]: approximately 20 μM | Detection in kidney ([4]; cpx mice): detected | Detection in blood ([4]; cpx mice, any time point): unable to detect | Amount recovered from chyme relative to amount recovered from feces ([4]; non-cpx mice): about 85% | Amount recovered from chyme as fraction of total dosed CamSA ([4]; non-cpx mice, detected as mSA): 13% | Detection in feces ([5]; cpx mice, any time point): not observed | Amount recovered from feces relative to CamSA from the same animals (higher) ([5]; non-cpx mice): approximately 40 fold | Time of first large peak in feces ([5]; non-cpx mice, after CamSA administration): ≤ 12 h
SMILES: Nc1cccc(S(=O)(=O)O)c1 [mSA, metanilic acid]
Effect on C. difficile spore germination in vitro (C. difficile spores [2]): neither induced nor inhibited | Time to clinical endpoint [1]: ≤ 48 hours post-challenge | Detection in blood ([4]; non-cpx mice): only detected in blood at the 22-hour time point | Detection in kidney ([4]; non-cpx mice): only detected in kidney at the 12-hour time point

SMILES: C[C@H](CCC(=O)Nc1cccc(S(=O)(=O)O)c1)[C@H]1CC[C@H]2[C@@H]3[C@H](O)C[C@@H]4C[C@H](O)CC[C@]4(C)[C@H]3C[C@H](O)[C@]12C [CamSA]
Acute toxicity (C. difficile [6]; CamSA-treated mice): did not indicate any signs of acute toxicity or damage to GI tissue | Prevention of CDI symptoms (C. difficile [6]; single 50 mg/kg dose): completely prevent CDI symptoms | Effect on mean time of death of infected animals (C. difficile [7]; CamSA alone): double the mean time of death | Prevention of CDI onset (C. difficile [7]; CamSA alone): unable to prevent the onset of CDI | Hamsters protected, no CDI symptoms a month post-challenge (C. difficile [7]; CamSA with sub-clinical doses of vancomycin): 70% | Hydrolysis of CamSA to cholate and mSA ([8]; GI microbiota of mice not treated with antibiotics): slowly hydrolyzed | Degradation of CamSA by recovered microbiota ([8]; feces collected one week after last antibiotic dose, data not shown): degraded CamSA at a similar rate as feces from animals that had never received antibiotics | Detection in liver ([9]; 0% cholestyramine feed): detected CamSA from liver samples from three of the four mice | Detection in liver ([9]; 4% cholestyramine feed): unable to detect | IC50 (CYP3A4; read-out: IC50 on CYP3A4 activity, assuming inhibition of CYP3A4, triplicate): 0.62 ± 0.11 mM | Binding to cholestyramine resin in vitro [3]: nearly complete sequestration | Recovery from cholestyramine resin ([3]; 0.5 N aqueous HCl, absence of feces): less than 1% | Recovery from cholestyramine resin ([3]; 0.5 N ethanolic HCl, absence of feces): up to 75% | Recovery from cholestyramine resin ([3]; 0.5 N ethanolic HCl, presence of fecal matter): less than 10% | Degradation in artificial gastric or intestinal juices [10]: no CamSA degradation was observed | CDI signs in spore-challenged mice [1]: little to no signs of CDI | Intestinal permeability (Caco-2 monolayers): limited intestinal permeability | Highest concentration found in the liver [4]: approximately 140 μM | Total administered CamSA recovered from feces, organs and chyme ([4]; cpx animals): approximately 40% | Detection in kidney ([4]; cpx mice): negligible amounts | Total amount recovered from liver relative to feces (less) ([4]; cpx mice): approximately 10 fold | Amount recovered from chyme as fraction of total dosed CamSA ([4]; cpx mice): 10% | Detection in blood ([4]; cpx mice, any time point): unable to detect | Time of peak hepatic concentration ([4]; cpx mice, one animal per time point): 22 h | CamSA and mSA recovered from chyme relative to blood (higher) ([4]; mouse, in vivo): 300 fold | CamSA and mSA recovered from chyme relative to other organs (higher) ([4]; mouse, in vivo): at least 10 fold | Total administered CamSA recovered from feces, organs and chyme ([4]; non-cpx animals): ~25% | Detection in blood ([4]; non-cpx mice): not detected | Total combined CamSA and mSA recovered from liver relative to feces (less) ([4]; non-cpx mice): approximately 10 fold | CamSA hydrolyzed (Bifidobacterium longum): approximately 80% | CamSA hydrolyzed (Lactobacillus gasseri): approximately 80% | Retention of intact compound in the animal ([5]; antibiotic-treated mouse): 7 days post-administration | Start of CamSA excretion in feces ([5]; cpx mice): around 6 hours post-administration | Time of second fecal excretion maximum ([5]; cpx mice): 32 hours post-administration | Fraction of total dosed CamSA recovered from feces ([5]; cpx mice, 50 mg/kg oral, over a week): approximately 30% | Detection in feces ([5]; non-cpx mice): low levels of intact CamSA | Maximum amount recovered from feces at a single time point relative to cpx mice ([5]; non-cpx mice): four-fold lower | Fraction of total dosed drug recovered from feces, mSA plus CamSA ([5]; non-cpx mice, 50 mg/kg oral, over a week): approximately 15% | Effect on taurocholate-mediated C. difficile spore germination (C. difficile spores [11]): potent inhibitor

SMILES: C[C@H](CCC(=O)Nc1cccc(S(=O)(=O)O)c1)[C@H]1CC[C@H]2[C@@H]3CC[C@@H]4C[C@H](O)CC[C@]4(C)[C@H]3C[C@H](O)[C@]12C [7-deoxy-CamSA]
CDI signs in spore-challenged mice [1]: only moderate CDI signs
